Source: PMC5161665 (Nature, 2016)
Peptide text beside a SMILES is read from it. * marks the point of attachment. Cbz = O=C(OCc1ccccc1)*

Assays:
[1] = test system: T. cruzi epimastigotes; experiment: microbe, parasite or virus in culture; type: cell-based, Trypanosoma cruzi; conditions: for inhibition of T. cruzi epimastigote proliferation, potency: wild type epimastigotes
[2] = test system: ubiquitylated proteins in T. cruzi epimastigotes; experiment: Accumulation of ubiquitylated proteins in T. cruzi epimastigotes; type: cell-based; conditions: Trypanosoma cruzi, read-out: ubiquitylation EC50, T. cruzi epimastigotes
Procedure, shortened: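 T. cruzi epimastigotes were seeded at 1 × 10^7 cells/well in LIT medium and exposed to DMSO (0.2%) or a range of test compound concentrations for 2–12 h at 27 °C. Cells were pelleted, washed twice in PBS, and lysed for 20 min on ice in Tris pH 7.4/NaCl/1% CHAPS buffer with protease inhibitors and N-ethylmaleimide. Lysates were cleared at 21,000 g, 30 min, 4 °C.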

[3] = target: T1, PSMB4^I29M T. cruzi proteasome (Trypanosoma cruzi, UniProt Q4CU77+Q4D8U7, I29M); experiment: Proteasome proteolytic activities, PSMB4^I29M T. cruzi proteasome; type: biochemical; conditions: mean ± s.e.m., n=3
T1 sequence (Q4CU77 1-206 I29M): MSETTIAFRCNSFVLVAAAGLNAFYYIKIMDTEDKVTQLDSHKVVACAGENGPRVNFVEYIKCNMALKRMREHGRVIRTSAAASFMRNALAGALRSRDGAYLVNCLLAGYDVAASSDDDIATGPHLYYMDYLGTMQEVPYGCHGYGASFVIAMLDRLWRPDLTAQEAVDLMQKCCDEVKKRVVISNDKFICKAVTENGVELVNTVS
T1 sequence (Q4D8U7 111-311): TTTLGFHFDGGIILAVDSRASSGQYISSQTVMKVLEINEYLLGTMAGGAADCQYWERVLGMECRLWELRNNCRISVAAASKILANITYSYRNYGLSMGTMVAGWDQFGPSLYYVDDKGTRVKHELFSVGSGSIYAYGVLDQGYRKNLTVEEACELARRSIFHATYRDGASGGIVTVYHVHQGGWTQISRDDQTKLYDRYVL

[4] = test system: T. brucei (GVR35-VSL2); experiment: Mouse model of stage II HAT; type: in vivo, Trypanosoma brucei; conditions: single ip dose 40 mg/kg

Compound	inhibition of T. cruzi epimastigote proliferation, potency [1]	EC50 [2]	IC50 ([3]; IC50 caspase, caspase-like activity)	IC50 ([3]; IC50 chymotrypsin, chymotrypsin-like activity)	IC50 ([3]; IC50 trypsin, trypsin-like activity)	EC50 ([1]; Trypanosoma cruzi, read-out: growth inhibition EC50 on T. cruzi epimastigotes)	parasite clearance / recrudescence [4]	parasites in the brain ([4]; ex vivo brain imaging)
CC(C)C[C@@H](C=O)NC(=O)[C@H](CC(C)C)NC(=O)[C@H](CC(C)C)NC(=O)OCc1ccccc1 [MG132] (Cbz-Leu-Leu-Leu-aldehyde)	sub-micromolar potency	–	–	–	–	–	–	–
CC(C)C[C@H](NC(=O)[C@H](Cc1ccccc1)NC(=O)c1cnccn1)B(O)O [bortezomib]	sub-micromolar potency	0.062 µM	0.54 ± 0.012 µM	0.26 ± 0.04 µM	1.6 ± 0.058 µM	0.16 µM	–	–
CC(=O)NCC(=O)O.CC(=O)NCC(=O)O.N=C(N)c1ccc(N=NNc2ccc(C(=N)N)cc2)cc1 [diminazene aceturate]	–	–	–	–	–	–	did not prevent parasite recrudescence 21 days later	parasites were clearly detected in the brains
